This is an account of results in ChEMBL document CHEMBL1149635, “New chemical tools for investigating human mitotic kinesin Eg5” (Bioorg Med Chem, 2007).

Calls of active or inactive are those of the source. The calls are words filed in the database; no cut-off is given here.

Assay [1] deals with HeLa. Briefly: Induction of monoastral spindles in HeLa cells at 50 uM after 7 hrs. The class given is functional, Homo sapiens. Summed up: (§1)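 Fixed 1% paraformaldehyde-PBS 37 °C 3 min, then methanol −20 °C 5 min; anti-β-tubulin plus FITC secondary, propidium iodide counterstain. Monoastral spindles counted as percentage of mitotic cells; <25% deemed not significant.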
The subject of assay [2] is HeLa. Briefly: Induction of monoastral spindles in HeLa cells at 100 uM after 7 hrs. The class given is functional, Homo sapiens. Summed up:
as §1

The target of assay [3] is T1, Kinesin-like protein KIF11 (Homo sapiens, UniProt P52732).
T1 sequence (P52732 whole entry): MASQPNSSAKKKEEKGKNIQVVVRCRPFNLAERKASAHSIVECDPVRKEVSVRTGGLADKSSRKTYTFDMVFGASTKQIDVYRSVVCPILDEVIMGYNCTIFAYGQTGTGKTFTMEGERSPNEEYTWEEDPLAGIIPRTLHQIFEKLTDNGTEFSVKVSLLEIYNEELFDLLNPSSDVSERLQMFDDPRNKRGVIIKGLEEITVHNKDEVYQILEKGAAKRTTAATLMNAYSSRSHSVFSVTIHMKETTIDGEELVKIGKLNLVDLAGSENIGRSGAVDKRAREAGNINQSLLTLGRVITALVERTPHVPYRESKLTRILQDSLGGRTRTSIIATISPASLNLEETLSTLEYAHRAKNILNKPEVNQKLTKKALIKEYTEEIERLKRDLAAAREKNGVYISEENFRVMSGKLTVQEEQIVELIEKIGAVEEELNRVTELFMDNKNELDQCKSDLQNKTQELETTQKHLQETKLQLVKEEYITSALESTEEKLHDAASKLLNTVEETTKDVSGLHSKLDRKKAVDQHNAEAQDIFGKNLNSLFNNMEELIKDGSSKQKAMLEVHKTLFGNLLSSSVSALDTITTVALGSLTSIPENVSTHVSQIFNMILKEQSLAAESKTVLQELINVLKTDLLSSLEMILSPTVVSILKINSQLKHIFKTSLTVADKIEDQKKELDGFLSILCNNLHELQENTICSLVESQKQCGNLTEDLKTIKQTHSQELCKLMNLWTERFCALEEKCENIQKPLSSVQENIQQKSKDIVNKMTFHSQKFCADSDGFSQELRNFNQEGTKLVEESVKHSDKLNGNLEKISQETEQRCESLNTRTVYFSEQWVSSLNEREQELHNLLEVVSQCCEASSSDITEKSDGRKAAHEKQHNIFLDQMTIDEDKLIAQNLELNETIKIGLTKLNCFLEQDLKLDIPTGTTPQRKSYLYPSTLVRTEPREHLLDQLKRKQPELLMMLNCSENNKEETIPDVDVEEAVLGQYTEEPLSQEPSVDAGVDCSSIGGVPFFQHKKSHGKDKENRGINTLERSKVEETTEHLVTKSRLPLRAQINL
Kind of assay: Inhibition of microtubule-stimulated Eg5 ATPase activity expressed in Escherichia coli after 12 hrs. It is filed as functional.

Assay [4] concerns the target T1, Kinesin-like protein KIF11. Kind of assay: Inhibition of Eg5 ATPase activity expressed in Escherichia coli after 12 hrs. The class given is functional.
Assay [5] concerns the target T2, Kinesin-like protein KIF11 (Homo sapiens) (UniProt P52732).
T2 sequence (whole entry): T1 sequence (P52732 whole entry)
Briefly: Inhibition of microtubule-stimulated Eg5 ATPase activity expressed in Escherichia coli at 500 uM after 12 hrs. It is filed as functional.

The target in assay [6] is T2, Kinesin-like protein KIF11 (Homo sapiens). Kind of assay: Inhibition of Eg5 ATPase activity expressed in Escherichia coli at 500 uM after 12 hrs. The class given is functional. Summed up: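 Basal (no microtubules) steady-state ATPase of Eg5 2–386 at 1.0 µM, pyruvate kinase/lactate dehydrogenase-coupled assay, room temperature, duplicate, 2.5% DMSO; top concentration 500 µM. Acetylated analogues alternatively preincubated (2 mM) 12 h at 37 °C in DMEM + 10% FBS before basal ATPase measurement.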

The test system of assay [7] is HeLa. Kind of assay: Induction of monoastral spindles in HeLa cells after 7 hrs. Conditions: Homo sapiens. The class given is functional, cell-based. Summed up:
as §1

Assay [8] relates to HeLa. Kind of assay: Cell cycle arrest in human HeLa cells assessed as 4N DNA content at 100 uM after 24 hrs. It is filed as functional. Summed up:
(§2)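 HeLa cells exposed 24 h; two-dimensional flow cytometry with MPM-2 antibody (mitosis-specific phosphoepitopes, FITC-conjugated secondary) and propidium iodide for DNA content; 10,000 events per sample, aggregates gated out; 4N population and fraction MPM-2 positive scored.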

The subject of assay [9] is HeLa. Kind of assay: Cell cycle arrest in human HeLa cells assessed as 4N DNA content at 25 uM after 24 hrs. The class given is functional. Summed up:
as §2

Assay [10] concerns the target T1, Kinesin-like protein KIF11. Briefly: Inhibition of Eg5 ATPase activity expressed in Escherichia coli after 12 hrs.

What is called IC50 is the concentration needed to halve the response being measured. Read a high IC50 as weaker potency in that assay. For `CC1=C(C(=O)OCCOCCOC(=O)C2=C(C)NC(=S)NC2c2cccc(O)c2)C(c2cccc(O)c2)NC(=S)N1` (configuration not stated), the Activity in the assay with HeLa [1] is less than 25%; with HeLa [2] it was 11.4%. Further, the figures for the IC50 in [3] and in assay [4] were 24 µM and 10 µM, respectively.

On to `CCOC(=O)C1=C(C)NC(SCC)=NC1c1cccc(O)c1` (configuration not stated), for which the result in assay [5] and in [6] was inactive. The Activity in the assay with HeLa [1] and in the assay on HeLa [2] was less than 25% in each case.

With `CC1=C(C(=O)OCCOCCO)C(c2cccc(O)c2)NC(=S)N1` (configuration not stated), the Activity in the assay on HeLa [1] was less than 25%; with HeLa [2] it was 50.5%. Moreover, the IC50 in assay [3] was 21 µM; in assay [4], 9.5 µM.

On to `CCOC(=O)C1=C(C)NC(=S)NC1c1ccc(OCCOCCOCCO)c(O)c1` (configuration not stated), for which the result in assay [5] and in assay [6] was inactive. Further, the Activity is less than 25% in the assay on HeLa [1] and 10.3% in the assay on HeLa [2].

For the compound `CC1=C(C(=O)c2ccco2)C(c2cccc(O)c2)NC(=S)N1` (configuration not stated), the IC50 in the assay on HeLa [7] was found to be 9.2 µM; in [3], 3 µM; in assay [4] it was 1.5 µM. The figures for the Activity in the assay on HeLa [8], in the assay with HeLa [9] and with HeLa [1] were 77%, 72% and 96.8%, respectively.

`CCOC(=O)C1=C(C)NC(=S)NC1c1cc(O)ccc1[N+](=O)[O-]` (configuration not stated): the outcome in [5] and in assay [6] was inactive. Also, the Activity in the assay with HeLa [1] is less than 25%.

`CC1=C(C(=O)O)C(c2cccc(O)c2)NC(=S)N1` (configuration not stated): the values for the Activity with HeLa [1] and in the assay on HeLa [2] were less than 25% and 15.5%, respectively. Further, the IC50 was found to be 72.2 µM in assay [3] and 32 µM in [4].

Consider `CCOC(=O)C1=C(C)NC(=[Se])NC1c1cccc(O)c1` (configuration not stated), for which the Activity with HeLa [2] turned out to be 33.2%. The IC50 in assay [3] was 23 µM; in [4] it was 11.5 µM.

With `CC1=C(C(=O)NCCOCCOCCN=[N+]=[N-])C(c2cccc(O)c2)NC(=S)N1` (configuration not stated), the Activity is listed as less than 25% with HeLa [1] and 14.9% in the assay on HeLa [2]. For the same compound, the IC50 was 69.1 µM in assay [3] and 39 µM in assay [4].

Turning to `CC(=O)SCCOCCOC(=O)C1=C(C)NC(=S)NC1c1cccc(O)c1` (configuration not stated), the Activity with HeLa [1] was less than 25%; in the assay on HeLa [2], 32.5%. Also, the IC50 was 11.5 µM in assay [3] and 4.5 µM in assay [4].

With `CCNC(=O)C1=C(C)NC(=S)NC1c1cccc(O)c1` (configuration not stated), the Activity in the assay with HeLa [1] is less than 25%; in the assay with HeLa [2] it was 17.8%. The results for the IC50 in [3] and in assay [4] were 82.3 µM and 23 µM, respectively.

As to `CC1=C(C(=O)NCCOCCOCCN)C(c2cccc(O)c2)NC(=S)N1` (configuration not stated), the values for the Activity in the assay on HeLa [1] and in the assay with HeLa [2] were less than 25% and 15.8%, respectively. Besides, the values for the IC50 in assay [3] and in [4] were 18.3 µM and 22 µM, respectively.

Consider `CCOC(=O)C1=C(C)NC(=S)NC1c1cc(O)ccc1O` (configuration not stated), for which the result in assay [5] and in assay [6] was inactive. Also, the result with HeLa [1] (Homo sapiens) was Active.

Take `CCOC(=O)C1=C(C)NC(=S)NC1c1cc(OC(C)=O)ccc1OC(C)=O` (configuration not stated): the outcome in assay [5] and in [6] was inactive. The compound also gave an Activity in the assay with HeLa [1] of 56.2%.

In the case of `CC1=C(C(=O)OCCOCCS)C(c2cccc(O)c2)NC(=S)N1` (configuration not stated), the results for the Activity in the assay with HeLa [1] and in the assay on HeLa [2] were less than 25% and 15.2%, respectively. The results for the IC50 in assay [3] and in [4] were 5.5 µM and 4 µM, respectively.

With `CCOC(=O)C1=C(C)N=C(SCc2ccccc2)NC1c1cccc(O)c1` (configuration not stated), the outcome in [5] and in [6] was inactive. The Activity in the assay with HeLa [1] and in the assay on HeLa [2] was less than 25% throughout.

Regarding `COC(=O)Nc1nc2cc(C(=O)c3cccs3)ccc2[nH]1` [NOCODAZOLE], the Activity with HeLa [9] amounted to 82%.

For the compound `CCOC(=O)C1=C(C)NC(=S)NC1c1cccc(OC(C)=O)c1` (configuration not stated), the values for the IC50 (in the assay with HeLa [7]; in assay [10]) were 50 µM and 3.9 µM, respectively. For the same compound, the outcome in assay [5] and in assay [6] was inactive. The Activity in the assay on HeLa [1] amounted to 49.7%; with HeLa [2], 89.6%.

For `CC1=C(C(=O)OCCOCCOCCOCCO)C(c2cccc(O)c2)NC(=S)N1` (configuration not stated), the Activity is less than 25% with HeLa [1] and 16.8% in the assay on HeLa [2]. Also, the IC50 in assay [3] is 62.5 µM; in assay [4], 23 µM.

As for `CCOC(=O)C1=C(C)NC(=S)NC1c1ccc(O)c(O)c1` (configuration not stated), the result in [5] and in assay [6] was inactive. The Activity with HeLa [1] is given as less than 25%.

For `CCOC(=O)C1=C(C)NC(=S)N(C(C)=O)C1c1cccc(O)c1` (configuration not stated), in assay [10], the IC50 was 3.8 µM. The result in assay [5] and in [6] was inactive. Also, the Activity in the assay with HeLa [1] is listed as 36.9%.

Consider `CCOC(=O)C1=C(C)NC(=S)N(C(C)=O)C1c1cccc(OC(C)=O)c1` (configuration not stated), for which the IC50 came to 62.5 µM with HeLa [7] and 5 µM in [10]. Besides, the outcome in assay [5] and in [6] was inactive. The results for the Activity in the assay on HeLa [1] and with HeLa [2] were 39.3% and 83.5%, respectively.

Consider `CCOC(=O)C1=C(C)N(CCOCCOCCO)C(=S)NC1c1cccc(O)c1` (configuration not stated), for which the result in assay [5] and in [6] was inactive. The values for the Activity in the assay with HeLa [1] and in the assay with HeLa [2] were less than 25% and 13.6%, respectively.

For `CCOC(=O)C1=C(C)NC(=S)NC1c1cccc(O)c1` (configuration not stated) [MONASTROL], the IC50 in the assay with HeLa [7] was found to be 51.3 µM; in [10], 6.1 µM; in assay [3], 12.3 µM; in [4], 6.1 µM. The Activity in the assay with HeLa [8] came out at 48%; in the assay on HeLa [1], 45.5%; in the assay with HeLa [2] it was 94.4%.
